RanGTP-Imp inh = disruptors of Ran-importin-beta complex formation – biochemical, FRET, CFP-Ran, YFP-importin-beta, homogeneous, primary screen; 300,000 tested, 1.1% active; cell-free CFP-Ran/YFP-importin-beta FRET ratio; inhibition, % (test concentration not listed); AID 2216;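 active = more than half of the replicate wells show a fall in the fluorescence ratio signal beyond about 16%, limit read from the data, passing the limit was not always enough; inconclusive = exactly half of the replicate wells pass the set limit; inactive = fewer than half of replicates pass the limit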;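 note: 0% = DMSO wells and 100% = Ran loaded with GDP instead of GTP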
Runt-SMMHC FRET = inhibitors of human RUNX1 Runt domain binding to CBFb-SMMHC. Q01196+Q13951. Cerulean-Runt/Venus-CBFb-SMMHC FRET ratio 530/480, 1 h. inhibition, % at 20 µM. 220,000 tested, 0.74% active. AID 1434;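 active = mean inhibition across duplicate retests at 20 µM reaching about 50%, limit read from the data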;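 note: 0% = DMSO wells and 100% = wells with excess untagged CBFb-SMMHC; inhibitors lower the FRET ratio by blocking Runt binding to CBFb-SMMHC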
Hck Nef HTS = inhibitors of human Hck kinase activated by Nef. P08631. Recombinant Hck-YEEI plus Nef, Z-Lyte FRET kinase assay. inhibition, % at 20 µM. 220,000 tested, 0.68% active. AID 463187;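 active = Hck-Nef kinase inhibition above about 50%, limit read from the data; inactive = inhibition below that limit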;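 note: 0% = DMSO with Hck plus Nef and 100% = Hck alone without Nef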
Target sequence (P08631 whole entry, looked up): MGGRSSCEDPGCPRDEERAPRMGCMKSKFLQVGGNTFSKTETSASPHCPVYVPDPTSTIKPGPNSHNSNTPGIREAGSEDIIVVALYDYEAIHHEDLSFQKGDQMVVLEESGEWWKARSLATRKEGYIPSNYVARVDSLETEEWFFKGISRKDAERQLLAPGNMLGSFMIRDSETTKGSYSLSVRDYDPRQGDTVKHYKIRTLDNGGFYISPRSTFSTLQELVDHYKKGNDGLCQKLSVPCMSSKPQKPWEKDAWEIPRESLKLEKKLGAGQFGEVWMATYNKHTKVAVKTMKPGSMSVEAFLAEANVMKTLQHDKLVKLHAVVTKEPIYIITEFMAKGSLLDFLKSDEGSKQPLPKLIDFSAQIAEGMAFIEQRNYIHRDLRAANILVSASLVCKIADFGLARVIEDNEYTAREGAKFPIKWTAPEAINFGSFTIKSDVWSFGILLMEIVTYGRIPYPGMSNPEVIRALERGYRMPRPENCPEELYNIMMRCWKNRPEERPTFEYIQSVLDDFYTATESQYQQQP
Tb hexokinase = blocks Trypanosoma brucei hexokinase 1 activity. recombinant TbHK1, G6PDH-coupled NADH A340. inhibition, % at 10 µM. 220,000 tested, 0.11% active;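 active = inhibition of 50% or more in the single-dose primary screen; inactive = inhibition below 50%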
Runt-CBFb FRET = inhibitors of human RUNX1 Runt domain binding to CBFb | Q01196+Q13951 | Cerulean-Runt/Venus-CBFb FRET ratio 530/480, 1 h | inhibition, % at 20 µM | 220,000 tested, 0.46% active;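 active = inhibition over about 50% at 20 µM in the single-dose screen, limit read from the data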;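 note: 0% = DMSO wells and 100% = excess unlabeled CBFb competitor control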
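Assay system: Cerulean-Runt domain fusion protein, energy donor; Signal: fluorescence energy transfer, 422 nm excitation, 530/480 nm emission; Timing: 1 h compound exposure, room temperature; Control set: unlabeled CBFb; Medium: Tris buffer pH 7.5 with salts and BSA; Compound: single test concentration of 20 µM, 1% DMSO final; Probe or stimulus: Venus-CBFb 100 nM.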
* hit, by the source's call; ? = inconclusive; · = not tested or not shown. Only some compounds are listed: those with a hit (about 1.9% of all), similar ones and a draw of the others.

SMILES | RanGTP-Imp inh | Runt-SMMHC FRET | Hck Nef HTS | Tb hexokinase | Runt-CBFb FRET
O=c1oc2c3c4c(cc2c2c1CCC2)OCCN4CCC3 | · | 53* | 97* | -1 | 83*
CCc1ccc(C2C(C#N)=C(N)Oc3cc(N)ccc32)cc1 (stereo not drawn) | 96* | · | · | · | ·
Cc1ccc2nc3c(cc(C(=O)NCC4CCCO4)c(=N)n3C3CCCC3)c(=O)n2c1 (stereo not drawn) | 194* | · | · | · | ·
CCc1ccc(C2=NN(S(C)(=O)=O)C(c3cccs3)C2)cc1 (stereo not drawn) | 1 | -1 | -20 | -7 | 0
Cc1cccc(Oc2ncnc3oc(-c4ccccc4)cc23)c1C | 0 | -3 | 0 | -1 | 2
Cc1ccc(S(=O)(=O)N2CCOCC2)cc1NC(=O)Cn1nc(C)c([N+](=O)[O-])c1C | 6 | · | · | · | ·
CCOC(=O)/C=C(\C)Sc1cc(=O)oc2ccccc12 | 2 | -1 | -1 | -2 | 5
C=CCSc1ncc(CO)n1Cc1ccccc1 | 2 | 2 | 14 | 0 | -1
COc1cccc(OCc2cc(C(=O)N3CCNC(=O)C3Cc3ccccc3)no2)c1 (stereo not drawn) | -1 | · | · | · | ·
COCCCNc1nc2nonc2nc1N1CCN(Cc2cccc(C)c2)CC1 | 0 | 82* | 3 | -23 | 24
CCS(=O)(=O)N1Cc2ccccc2CC1C(=O)Nc1ccc(F)cc1 (stereo not drawn) | 1 | 80* | -2 | -1 | 2
COc1ccc(CCn2c(O)cc3nn(-c4nc5ccccc5s4)c(=O)c-3c2C)cc1 | 5 | -16 | 68* | -4 | -3
Cc1cccc(-n2c3nc(=O)[nH]c(=O)c-3cc3c(C)nn(-c4ccccc4)c32)c1C | 3 | 31 | 23 | -18 | 17
O=C(Nc1ccccn1)c1ccc2ccccc2c1O | -2 | · | · | · | ·
Cc1ccc(Nc2nc(-c3c(C)nc4ccccn34)cs2)cc1 | ? | -3 | 1 | -16 | 4
Cc1cc(NS(=O)(=O)c2ccc(NC(=O)c3cc4c(=O)n5ccccc5nc4s3)cc2)nc(C)n1 | 7 | 74* | 19 | -8 | 33
O=Nc1ccc(NOC(=O)c2ccccc2)cc1 | 0 | 6 | 8 | -30 | 3
Cc1ccc(C)c(NC(=O)c2nnn(Cc3ccccc3)c2N)c1 | 168* | -32 | 0 | 1 | 0
OCC(O)[C@@H](O[C@H]1O[C@H](CO)[C@@H](O)[C@H](O)[C@H]1O)[C@H](O)[C@@H](O)CO (stereo partly drawn) | 2 | · | · | · | ·
COC(=O)Nc1ccc(SCC(=O)c2cccc([N+](=O)[O-])c2)cc1 | 0 | · | · | · | ·
Cc1cccn2c(=O)c3cc(C#N)c(=NC(=O)c4ccco4)n(Cc4ccco4)c3nc12 | 120* | 88* | 23 | -14 | 10
Cc1ccc(NC(=O)NNC(=O)c2cccs2)cc1 | -2 | 3 | 8 | 4 | -1
CCN(CC)c1ccc2cc(S(=O)(=O)c3ccc(Cl)cc3)c(=O)oc2c1 | 128* | 81* | 6 | 1 | 6
CCc1c(C)c(C#N)c2nc3ccccc3n2c1NCC1CCCO1 (stereo not drawn) | 7 | 65* | 21 | -6 | 35
COC(=O)Cc1c(C)c2ccc(OC(=O)c3ccco3)cc2oc1=O | 1 | 32 | 102* | -18 | 17
SMILES | RanGTP-Imp inh | Runt-SMMHC FRET | Hck Nef HTS | Tb hexokinase | Runt-CBFb FRET
CNC(=O)c1c(NC(=O)c2ccc(S(=O)(=O)N3CCCc4ccccc43)cc2)sc2c1CCN(C)C2 | 28* | -48 | 31 | -19 | -262
Clc1cccc(Cl)c1CSc1nnc(CN2CCOCC2)n1-c1ccccc1 | 0 | -3 | 1 | 2 | 2
CC(C)C1OC2(C)OC(=N)C1(C#N)C(C#N)(C#N)C2c1ccccc1 (stereo not drawn) | 32* | 63* | 21 | -9 | 40
COC(=O)C(C#N)c1nc2ccccc2nc1N1CCN(Cc2ccc3c(c2)OCO3)CC1 (stereo not drawn) | -2 | 26 | · | · | 13
c1ccc2c(NCCc3c[nH]c4ccccc34)c3ccccc3nc2c1 | 91* | · | · | · | ·
CCCC1Cc2nc(Cl)c(C#N)cc2CO1 (stereo not drawn) | 0 | -1 | 17 | 20 | 0
N#CC1=C(N)Oc2cc(N)ccc2C1c1ccc(Cl)cc1 (stereo not drawn) | 61* | · | · | · | ·
O=C(NCc1ccccn1)c1cc2c(ccc3ccccc32)oc1=O | 37* | · | -12 | -4 | 104*
Cc1ccc(NC(=O)COC(=O)CN2C(=O)NC3(CCCC3)C2=O)cc1S(=O)(=O)N(C)C | 1 | -1 | 26 | 0 | -44
C=C1c2cc(C)c(C)cc2NC(=O)N1c1ccccc1 | 0 | 60* | 20 | -9 | 3
O=C(O)c1cccc(-n2cccc2/C=C2/NC(=O)N(c3ccc(Cl)cc3)C2=O)c1 | · | 13 | 82* | 46 | 39
COc1cc(/C=N/NC(=O)c2ccccc2O)ccc1OCC(=O)Nc1ccccc1 | -3 | · | · | · | ·
O=C(c1ccccc1)N1CCN(C(=O)c2nn3c(C(F)(F)F)cc(-c4ccccc4)nc3c2Br)CC1 | 2 | · | · | · | ·
C=CCNC(=O)c1cccc(Br)c1 | 24* | -2 | 1 | -5 | 3
COc1ccc(NC(C)=O)cc1NC(=O)CSc1nnc(C2CCCCC2)n1N | 2 | · | · | · | ·
CCCCOC(=O)C(C#N)c1nc2ccccc2nc1N1CCN(Cc2ccc3c(c2)OCO3)CC1 (stereo not drawn) | · | 75* | -1 | -6 | 43
CC(C)(C)c1ccc(C(=O)NNc2cc(N3CCOCC3)nc(N3CCOCC3)n2)cc1 | 85* | -6 | 18 | 8 | -1
CC1CC(C)CN(C(=O)CCCNC(=O)c2ccc(Cl)cc2)C1 (stereo not drawn) | 3 | · | · | · | ·
CCCCOc1ccc(C(=O)N(CC)CC(=O)NCc2cccs2)cc1 | 1 | · | · | · | ·
Cc1cc(C)c2nc(N3CCN(C)CC3)c(C#N)cc2c1 | 6 | 34 | 8 | 1 | 7
Cc1cccc(-n2c3nc(=O)[nH]c(=O)c-3cc3cc([N+](=O)[O-])ccc32)c1 | 2 | 55* | 7 | -11 | 21
NC(=O)CSCc1nc2ccccc2s1 | 2 | -3 | 8 | -7 | 0
Cc1ccc(C2C3=C(CCCC3=O)Nc3[nH]c(=S)[nH]c(=O)c32)cc1 (stereo not drawn) | 3 | 60* | -25 | -5 | 48
CCS(=O)(=O)Nc1cc(-c2nc3cccnc3s2)ccc1C | 2 | -7 | 1 | -12 | 4
O=C(Nc1ccc(Cl)cc1F)C1CC1 | 1 | 1 | 3 | 1 | -4
NC(=O)c1cc2ccncc2c2ccccc12 | 9 | 4 | 12 | -10 | -1
COC(=O)c1ccc(C(=O)OC)c(NC(=S)N2CCCC(C)C2)c1 (stereo not drawn) | 54* | 34 | 4 | -3 | 17
O=C(NNc1cc(N2CCOCC2)nc(N2CCOCC2)n1)c1ccc(Cl)cc1Cl | 76* | -5 | 2 | 14 | 4

Compound activity as filed in PubChem BioAssay.
